According to ChEMBL document CHEMBL2401717, “Synthesis and bioactive evaluation of novel hybrids of metronidazole and berberine as new type of antimicrobial agents and their transportation behavior by human serum albumin” (Bioorg Med Chem, 2013):

What was measured:
[1] = tested on: Staphylococcus aureus; assay: Antibacterial activity against Staphylococcus aureus ATCC 25923 after 24 hrs by twofold broth dilution method; type: functional; settings: ATCC 25923, 24 h
Summary of the method: (§1)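 MIC by NCCLS-recommended twofold broth microdilution, run in triplicate. Strains: B. subtilis ATCC6633, E. coli DH52, M. luteus ATCC4698, P. vulgaris ATCC6896, S. dysenteriae, S. aureus ATCC25923, MRSA N315, C. albicans ATCC76615, C. mycoderma. References were chloromycin, norfloxacin and berberine for bacteria, and fluconazole for fungi.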

[2] = tested on: Shigella dysenteriae; assay: Antibacterial activity against Shigella dysenteriae after 24 hrs by twofold broth dilution method; type: functional; summary of the method: as §1
[3] = tested on: Micrococcus luteus; assay: Antibacterial activity against Micrococcus luteus ATCC 4698 after 24 hrs by twofold broth dilution method; type: functional; settings: ATCC 4698, 24 h; summary of the method: as §1
[4] = Octanol-water partition coefficient, log P of the compound after 24 hrs by UV-Vis spectrophotometry; type: physicochemical
[5] = Stability of the compound at pH 6.5 to 8.5 after 30 mins by UV spectrophotometry; type: physicochemical; settings: buffer, pH 6.5, 0.5 h
Summary of the method: (§2)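 Stability followed by UV spectrometry across pH 6.5–8.5 and temperatures 30–80 °C.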

[6] = tested on: Staphylococcus aureus; assay: Antibacterial activity against methicillin-resistant Staphylococcus aureus N315 after 24 hrs by twofold broth dilution method; type: functional; settings: N315, 24 h; summary of the method: as §1
[7] = tested on: Proteus vulgaris; assay: Antibacterial activity against Proteus vulgaris after 24 hrs by twofold broth dilution method; type: functional; summary of the method: as §1
[8] = Solubility of the compound in phosphate buffer at pH 7.5 after 20 hrs by UV spectrophotometry; type: physicochemical
Summary of the method: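 Phosphate buffer pH 7.5 added to solid; suspension sonicated 10 min, then shaken at room temperature for 20 h and centrifuged. Supernatant concentration read by UV absorbance against a regression calibration curve (278 and 340 nm).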

[9] = tested on: Escherichia coli; assay: Antibacterial activity against Escherichia coli DH52 after 24 hrs by twofold broth dilution method; type: functional; settings: DH52, 24 h; summary of the method: as §1
[10] = tested on: Pseudomonas aeruginosa; assay: Antibacterial activity against Pseudomonas aeruginosa after 24 hrs by twofold broth dilution method; type: functional
Summary of the method: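 Twofold broth dilution in 96-well microplates following NCCLS guidance; MIC read as the endpoint; tests run in triplicate.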

[11] = tested on: Candida; assay: Antifungal activity against Candida mycoderma after 24 hrs by twofold broth dilution method; type: functional; summary of the method: as §1
[12] = Stability of the compound at 30 to 80 degC after 30 mins by UV spectrophotometry; type: physicochemical; settings: 0.5 h; summary of the method: as §2
[13] = tested on: Bacillus subtilis; assay: Antibacterial activity against Bacillus subtilis after 24 hrs by twofold broth dilution method; type: functional; summary of the method: as §1
[14] = tested on: Candida albicans; assay: Antifungal activity against Candida albicans after 24 hrs by twofold broth dilution method; type: functional; summary of the method: as §1
[15] = target: T1, Albumin (Homo sapiens, UniProt P02768); assay: Binding affinity to human serum albumin assessed as decrease in fluorescence quenching at 286K by UV-Vis spectroscopy; type: ADME; settings: isolated protein
T1 sequence (P02768 whole entry): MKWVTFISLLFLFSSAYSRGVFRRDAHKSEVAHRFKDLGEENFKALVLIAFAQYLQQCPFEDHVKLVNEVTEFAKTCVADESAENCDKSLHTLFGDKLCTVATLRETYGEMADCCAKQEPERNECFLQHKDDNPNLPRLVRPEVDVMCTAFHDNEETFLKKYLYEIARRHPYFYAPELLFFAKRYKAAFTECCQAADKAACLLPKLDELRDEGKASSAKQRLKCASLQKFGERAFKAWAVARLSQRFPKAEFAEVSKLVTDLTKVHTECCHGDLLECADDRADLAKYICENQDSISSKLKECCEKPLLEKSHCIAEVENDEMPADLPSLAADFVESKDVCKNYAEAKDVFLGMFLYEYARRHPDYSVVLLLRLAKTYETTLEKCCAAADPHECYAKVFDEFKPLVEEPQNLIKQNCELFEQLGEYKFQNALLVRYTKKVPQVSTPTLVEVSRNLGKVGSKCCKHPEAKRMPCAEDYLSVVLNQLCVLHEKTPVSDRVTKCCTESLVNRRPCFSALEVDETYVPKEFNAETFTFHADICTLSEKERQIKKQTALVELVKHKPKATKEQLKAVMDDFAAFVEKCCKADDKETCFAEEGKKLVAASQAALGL
Summary of the method: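 Fluorescence of HSA fixed at 1.0 × 10^-5 mol L^-1, titrated with compound in 0.2 × 10^-5 mol L^-1 steps. Excitation 295 nm, emission scanned 300–450 nm, slits 2.5 nm, 1.0 cm quartz cells. Spectra recorded at several temperatures (286, 295, 298, 304, 310 K are cited in places). Data fitted by Stern–Volmer, modified Stern–Volmer and Scatchard equations to give binding constants and site number.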

[16] = target: T1, Albumin; assay: Binding affinity to human serum albumin by UV-Vis spectrophotometry; type: ADME; settings: isolated protein
Summary of the method: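 HSA UV–vis absorption spectrum compared with the difference spectrum of HSA–compound complex minus compound at equal concentration; recorded at room temperature in 1.0 cm quartz cells.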

[17] = tested on: Pseudomonas aeruginosa; assay: Ratio of clinafloxacin MIC to compound MIC for Pseudomonas aeruginosa; type: functional
[18] = tested on: Candida; assay: Ratio of fluconazole MIC to compound MIC for Candida mycoderma; type: functional
Summary of the method: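 MICs for the compound and for fluconazole against Candida mycoderma were measured in parallel by twofold broth microdilution in 96-well plates, following NCCLS guidance, in triplicate. The ratio was then taken from the two MICs.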

[19] = tested on: Staphylococcus aureus; assay: Ratio of berberin MIC to compound MIC for Staphylococcus aureus ATCC 25923; type: functional
[20] = tested on: Bacillus subtilis; assay: Ratio of chloromycin MIC to compound MIC for Bacillus subtilis; type: functional
[21] = tested on: Escherichia coli; assay: Ratio of chloromycin MIC to compound MIC for Escherichia coli DH52; type: functional
[22] = tested on: Staphylococcus aureus; assay: Ratio of chloromycin MIC to compound MIC for Staphylococcus aureus ATCC 25923; type: functional

| SMILES | MIC [1] | MIC [2] | MIC [3] | logP at 24 h [4] | Stability [5] | MIC [6] | MIC [7] | solubility at 20 h [8] | MIC [9] | MIC [10] | MIC [11] | Stability [12] | MIC [13] | MIC [14] | further results |
| --- | --- | --- | --- | --- | --- | --- | --- | --- | --- | --- | --- | --- | --- | --- | --- |
| COc1ccc2cc3[n+](cc2c1OCCN(CCn1c([N+](=O)[O-])cnc1C)Cc1ccc(F)cc1F)CCc1cc2c(cc1-3)OCO2.[Cl-] | 16 µg/mL | 256 µg/mL | 128 µg/mL | -0.34 | Stable | 16 µg/mL | 64 µg/mL | 60.6 µg/mL | 128 µg/mL | 128 µg/mL | 128 µg/mL | Stable | 64 µg/mL | 64 µg/mL | – |
| COc1ccc2cc3[n+](cc2c1OCCN(CCn1cnc([N+](=O)[O-])c1)Cc1ccc(F)cc1F)CCc1cc2c(cc1-3)OCO2.[Cl-] | 16 µg/mL | 4 µg/mL | 16 µg/mL | 0.5 | Stable | 32 µg/mL | 16 µg/mL | 94 µg/mL | 16 µg/mL | 16 µg/mL | 8 µg/mL | Stable | 32 µg/mL | 16 µg/mL | – |
| COc1ccc2cc3[n+](cc2c1OCCN(CCn1cnc([N+](=O)[O-])c1)Cc1ccc(Cl)c(Cl)c1)CCc1cc2c(cc1-3)OCO2.[Cl-] | 16 µg/mL | 4 µg/mL | 16 µg/mL | 0.53 | Stable | 64 µg/mL | 16 µg/mL | 88.5 µg/mL | 16 µg/mL | 16 µg/mL | 64 µg/mL | Stable | 32 µg/mL | 16 µg/mL | – |
| COc1ccc2cc3[n+](cc2c1OCCN(CCn1cncc1[N+](=O)[O-])Cc1ccc(F)cc1F)CCc1cc2c(cc1-3)OCO2.[Cl-] | 8 µg/mL | 4 µg/mL | 8 µg/mL | 0.52 | Stable | 16 µg/mL | 4 µg/mL | 98.1 µg/mL | 8 µg/mL | 8 µg/mL | 1 µg/mL | Stable | 32 µg/mL | 8 µg/mL | Activity [15]: Active; Activity [16]: Active; Ratio [17]: 2; Ratio [18]: 4 |
| COc1ccc2cc3[n+](cc2c1OCCN(CCn1cncc1[N+](=O)[O-])Cc1ccccc1Cl)CCc1cc2c(cc1-3)OCO2.[Cl-] | 2 µg/mL | 8 µg/mL | 32 µg/mL | 0.56 | Stable | 8 µg/mL | 16 µg/mL | 86.4 µg/mL | 4 µg/mL | 8 µg/mL | 32 µg/mL | Stable | 4 µg/mL | 4 µg/mL | Ratio [19]: 8; Ratio [20]: 4; Ratio [21]: 4; Ratio [22]: 8 |
